Measured values gathered from unrelated publications.
Each line is one published result; the experiments were not run side by side.
HTR5A: 5-hydroxytryptamine receptor 5A (HTR5A, Homo sapiens, UniProt P47898)
Kir1 channel protein: Kir1 channel protein (Aedes aegypti, UniProt L0EQS9)
DRD4: D(4) dopamine receptor (DRD4, Homo sapiens, UniProt P21917)
PIK3CD: Phosphatidylinositol 4,5-bisphosphate 3-kinase catalytic subunit delta isoform (PIK3CD, Homo sapiens, UniProt O00329)

Compound | target | test | setting | measurement | value
CNc1nc2cc(OCCCCN3CCC(c4cccc(Cl)c4Cl)CC3)ccc2s1 | HTR5A | ligand displacement, radioligand |  | Ki | 810 nM
CCN(CC)c1ccc(C2Nc3ccc(C(=O)c4ccccc4)cc3NC3=C2C(=O)CC(C)(C)C3)cc1 (stereo not shown) | HTR5A | cell-free assay, radioligand |  | Ki | 7960 nM
CC(=O)CC(=O)SCCNC(=O)CCNC(=O)[C@H](O)C(C)(C)COP(=O)(O)OP(=O)(O)OC[C@H]1O[C@@H](n2cnc3c(N)ncnc32)[C@H](O)[C@@H]1OP(=O)(O)O | IVD (Homo sapiens, UniProt P26440) | binding, absorbance |  | Kd | ~18000 nM
O=S(=O)(c1ccc(F)cc1)N1CCN(c2ccc(C(F)(F)F)c(NCc3ccncc3)c2)CC1 | Kir1 channel protein | ion flux, inhibitor |  | IC50 | 4000 to 9000 nM
COc1ccccc1N1CCN(CCCCN2CCc3ccccc3C2=O)CC1 | DRD4 | ligand displacement, radioligand |  | Ki | 6 nM
CS(=O)(=O)C1(CNCc2ccc(Br)c3cccnc23)CC1 | HTR5A | ligand displacement, radioligand |  | Ki | 178 nM
C=CC(=O)N1CCC(C(=O)NCC(=O)N2CCN(c3nc(-c4cnc(N)nc4C(F)F)nc(N4CCOCC4)n3)CC2)CC1 | PIK3CD | binding, competition with immobilised ligand |  | Kd | 0.71 nM
CN1CCN(c2ccc(Nc3ncc4cc(C#N)c(=O)n(C5CCCC5)c4n3)cc2)CC1 | Ribosomal protein S6 kinase alpha-5 (RPS6KA5, Homo sapiens, UniProt O75582) | enzyme activity, inhibitor |  | IC50 | 9210 nM
Nc1nc2c(ncn2[C@@H]2O[C@H](COP(=O)(O)OP(=O)(O)O)[C@@H](OP(=O)(O)OP(=O)(O)O)[C@H]2O)c(=O)[nH]1 | cmk (Escherichia coli, UniProt P0A6I0) | binding, ITC |  | Kd | 79000 nM
Cc1ncsc1-c1ccc(CNC(=O)[C@@H]2C[C@@H](O)CN2C(=O)[C@@H](NC(=O)CCCCCCCCCC(=O)N2CCN(CC[C@H](NC(=O)C3(N)CCN(c4ncnc5[nH]ccc45)CC3)c3ccc(Cl)cc3)CC2)C(C)(C)C)cc1 | RAC-beta serine/threonine-protein kinase (AKT2, Homo sapiens, UniProt P31751) | binding, competition with immobilised ligand |  | Kd | 360 nM
CCn1c(-c2nc3ccc(C(=O)N4CCCC(N)C4)cc3n2C)cc2ccccc21 (stereo not shown) | Nuclear receptor subfamily 1 group I member 2 (NR1I2, Homo sapiens, UniProt O75469) | reporter gene, agonist, luciferase |  | EC50 | > 50100 nM
Clc1ccc(CNC[C@H]2CCn3ccnc3C2)c2ncccc12 | HTR5A | ligand displacement, radioligand |  | Ki | 3240 nM
CCCCCCCNCCCc1ccc([N+](=O)[O-])cc1 | DRD4 | ligand displacement, radioligand |  | Ki | 240 nM
N#Cc1ccc(N2CCN(S(=O)(=O)c3ccc(F)cc3)CC2)cc1NCc1ccncc1 | Kir1 channel protein | ion flux, inhibitor |  | IC50 | 361 nM
Cc1cnc(-c2ccc(-c3ccc(NC(=O)Nc4c(F)cc(F)cc4F)cc3F)c3c2C(=O)NC3)[nH]1 | Tyrosine-protein kinase BTK (BTK, Homo sapiens, UniProt Q06187) | binding, competition with immobilised ligand |  | Kd | 27 nM
Oc1cccc(CCC2=NCCN2Cc2ccccc2)c1 | DRD4 | ligand displacement, radioligand |  | Ki | > 10000 nM
O=[N+]([O-])c1ccc(N2CCN(S(=O)(=O)c3ccc(Cl)cc3)CC2)cc1NCc1ccco1 | Kir1 channel protein | ion current, inhibitor, patch clamp |  | IC50 | 34.2 nM
COc1ccc(F)cc1C(=O)NCc1ccc(-c2nn([C@@H](C)C(F)(F)F)c(N)c2C(N)=O)cc1 | Tyrosine-protein kinase BTK (BTK, Homo sapiens, UniProt Q06187, C481S) | phosphorylation in cells, inhibitor |  | IC50 | 8.1 nM
CC1=C(O)C(=O)OC1C (stereo not shown) | OR8D1 (Homo sapiens, UniProt Q8WZ84, R293A) | cAMP, agonist, luciferase |  | EC50 | 13500 nM
COc1ccc2c(c1)C(=O)N(CCN1CCN(c3ccccc3OC)CC1)C2 | DRD4 | ligand displacement, radioligand |  | Ki | 191 nM
COc1cc(F)cc2c(N3CCN4c5ccccc5OC[C@@H]4C3)c(C#N)nnc12 (single isomer, unassigned) | Metabotropic glutamate receptor 8 (GRM8, Homo sapiens, UniProt O00222) | calcium signal, positive allosteric modulator |  | EC50 | > 30000 nM
C=CC(=O)N1CCC(C(=O)N(C)CC(=O)N2CCN(c3nc(-c4cnc(N)nc4C(F)F)nc(N4CCOCC4)n3)CC2)CC1 | PIK3CD | binding, competition with immobilised ligand |  | Kd | 2.2 nM
O=S(=O)(c1ccc(F)cc1)N1CCN(c2ccnc(NCc3ccncc3)c2)CC1 | Kir1 channel protein | ion flux, inhibitor |  | IC50 | 4000 to 9000 nM
CC[C@@H]1C(=O)OC[C@@H]1Cc1cncn1C | Cytochrome P450 2E1 (CYP2E1, Homo sapiens, UniProt P05181) | enzyme activity, inhibitor | 10 min, pH 6.8 | Ki | 765000 nM
CCCCN1CCC(COC(=O)c2ccc(N)c(OCF)c2)CC1 | HTR5A | cell-free assay, radioligand |  | Ki | > 10000 nM
